In ChEMBL document CHEMBL5661969, “Preclinical evaluation of a potent novel DNA-dependent protein kinase inhibitor NU7441” (Cancer Res, 2006):

Tests used:
[1] = Bioavailability in BALB/c mouse at 10 mg/kg, ip by HPLC analysis; assay type: ADME, organism-based; details: in vivo
Method in brief: (§1)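 Female BALB/c mice dosed 5 mg/kg i.v. in 10% DMSO/10% cyclodextrin in saline, or 10 mg/kg i.p. or orally at 1 mg/mL in 40% PEG400/saline. Plasma taken at 5, 10, 15, 30, 60, 90, 120, 180, 240 and 360 min, three mice per time. Acetonitrile precipitation, C18 HPLC with UV detection at 329 nm against a plasma standard curve. Parameters derived from mean concentrations.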

[2] = Inhibition of DNA-PK in Chinese hamster DNA-PK proficient V3-YAC cells assessed as potentiation of ionizing radiation-induced cytotoxicity by measuring fold change in radiation LD90 at 0.5 umol/L preincubated for 1 hr followed by gamma-irradiation and measured after 16 hrs by crystal violet staining based assay relative to radiation alone; parameters: species or system Cricetulus griseus; details: dose 0.5 µmol/L; time 17 hrs; condition cancer
Method in brief: (§2)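 V3-YAC Chinese hamster ovary cells (human DNA-PKcs YAC, kept in 500 μg/mL G-418), RPMI 1640/10% FBS. Cells reseeded drug-free, colonies crystal violet stained after 10–14 days; LD90 ratio without/with inhibitor (DMR90).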

[3] = Clearance in BALB/c mouse at 10 mg/kg, po by HPLC analysis; assay type: ADME, organism-based; details: in vivo; method in brief: as §1
[4] = Ratio of drug level in brain to plasma of human SW620 cell xenografted athymic nude CD1 mouse at 10 mg/kg, ip measured after 90 mins by HPLC analysis; assay type: ADME, organism-based; details: brain and plasma, read-out: BPR
Method in brief: (§3)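 Female CD-1 nu/nu mice bearing s.c. flank SW620 tumours (1×10^7 cells, ~650 mm³ at 10–14 days) given 10 mg/kg i.p. Tissues snap frozen, homogenised 1:3 in PBS. Acetonitrile precipitation, C18 HPLC with acetate pH 5/acetonitrile 75:25 mobile phase, UV 329 nm; tissue levels by method of addition. Tissue/plasma ratio, mean of three mice per time.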

LoVo = assay: Cell cycle arrest in human LoVo cells assessed as increase in G1-phase cell population at 1 umol/L measured after 1 hr by propidium iodide staining based flow cytometry relative to control; assay type: toxicity; details: 1 µM, dose 1 µmol/L
Method in brief: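 Asynchronous SW620 or LoVo cells, seeded 24 h earlier, given control or 1 μmol/L agent medium for 1 h before ionizing radiation, etoposide or doxorubicin, then incubated a further 16 h. Cells fixed in 70% ethanol, stained with propidium iodide (400 μg/mL) plus RNase (1 mg/mL), and analysed by 488 nm flow cytometry.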

[5] = Ratio of drug level in tumor to plasma of human SW620 cell xenografted athymic nude CD1 mouse at 10 mg/kg, ip measured after 30 mins by HPLC analysis; assay type: ADME, organism-based; details: tumor and plasma; method in brief: as §3
[6] = Drug level in tumor of human SW620 cell xenografted athymic nude CD1 mouse at 10 mg/kg, ip measured after 4 hrs by HPLC analysis; assay type: ADME, organism-based, Neoplasm, SW-620; details: read-out: Drug uptake
Method in brief: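 CD1 nu/nu female mice carry s.c. SW620 flank tumours (1×10^7 cells), used at ~650 mm³. Single 10 mg/kg i.p. dose, tumour excised and snap frozen at time points up to 240 min, then homogenized 1:3 in PBS. HPLC-UV at 329 nm; tissue levels by the method of addition. Three mice per time point.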

[7] = target: T1, DNA-dependent protein kinase catalytic subunit (Homo sapiens, UniProt P78527); assay: Inhibition of human HeLa cell nuclear extract purified DNA-PK using p53 peptide as substrate by ELISA
[8] = Ratio of drug level in tumor to plasma of human SW620 cell xenografted athymic nude CD1 mouse at 10 mg/kg, ip measured after 90 mins by HPLC analysis; assay type: ADME, organism-based; details: tumor and plasma; method in brief: as §3
[9] = Toxicity in human SW620 cell xenografted athymic nude CD1 mouse assessed as maximum body weight loss at 10 mg/kg, ip administered 5 times daily for 5 days relative to control; assay type: organism-based, SW-620; details: in vivo, 120 h, time 5 day
Method in brief: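 CD-1 nude mice carry palpable s.c. SW620 xenografts (~5×5 mm, 8-10 days), five per group. Treated i.p. daily for 5 days with saline, agent in 40% PEG 400/saline, etoposide phosphate 11.35 mg/kg (equal to 10 mg/kg etoposide), or both, agent given immediately before etoposide phosphate. Read-outs are median relative tumour volume, time to 4× volume (growth delay) and body weight.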

[10] = Elimination half life in BALB/c mouse at 5 mg/kg, iv by HPLC analysis; assay type: ADME, organism-based; details: in vivo, read-out: beta t1/2; method in brief: as §1
[11] = target: T1, DNA-dependent protein kinase catalytic subunit; details: SW620, dose 1.0 µmol/L, time 17.0 hrs
[12] = AUCinfinity in BALB/c mouse at 10 mg/kg, po by HPLC analysis; assay type: ADME, organism-based; details: in vivo; method in brief: as §1
[13] = AUCinfinity in BALB/c mouse at 10 mg/kg, ip by HPLC analysis; assay type: ADME, organism-based; details: in vivo; method in brief: as §1
[14] = Ratio of drug level in brain to plasma of human SW620 cell xenografted athymic nude CD1 mouse at 10 mg/kg, ip measured after 60 mins by HPLC analysis; assay type: ADME, organism-based; details: brain and plasma, read-out: BPR; method in brief: as §3
[15] = Ratio of drug level in liver to plasma of human SW620 cell xenografted athymic nude CD1 mouse at 10 mg/kg, ip measured after 60 mins by HPLC analysis; assay type: ADME, organism-based; method in brief: as §3
[16] = Inhibition of DNA-PK in Chinese hamster DNA-PK proficient V3-YAC cells assessed as potentiation of etoposide-induced cytotoxicity by measuring fold change in etoposide LD90 at 0.5 umol/L measured after 16 hrs by crystal violet staining based assay relative to etoposide alone; parameters: species or system Cricetulus griseus; details: dose 0.5 µmol/L, condition cancer; method in brief: as §2
[17] = Growth inhibition of human SW620 cells at 1 umol/L measured after 5 days by crystal violet staining based assay relative to control; assay type: toxicity, cell-based, SW-620; details: dose 1 µmol/L, time 5 day, read-out: GI
Method in brief: (§4)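 LoVo and SW620 cells in 96-well plates under 5-day continuous exposure to agent, and growth measured relative to control.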

[18] = Cytotoxicity against Chinese hamster DNA-PK deficient V3 cells assessed as cell survival at 0.5 umol/L measured after 16 hrs by crystal violet staining based assay relative to control; assay type: toxicity, Cricetulus griseus; details: dose 0.5 µmol/L, read-out: Activity
Method in brief: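 Exponentially growing cells exposed 16 h to agent (0.5 or 1.0 μmol/L), with or without etoposide or doxorubicin, at 0.5% DMSO final; controls get DMSO alone. Cells are then trypsinized, reseeded at 100–100,000 per dish in drug-free medium and grown 10–14 days. Colonies stained with crystal violet and counted automatically.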

[19] = Ratio of drug level in brain to plasma of human SW620 cell xenografted athymic nude CD1 mouse at 10 mg/kg, ip measured after 240 mins by HPLC analysis; assay type: ADME, organism-based; details: brain and plasma, read-out: BPR; method in brief: as §3
[20] = Bioavailability in BALB/c mouse at 5 mg/kg, iv by HPLC analysis; assay type: ADME, organism-based; details: in vivo; method in brief: as §1
[21] = AUClast in BALB/c mouse at 10 mg/kg, ip by HPLC analysis; assay type: ADME, organism-based; details: in vivo; method in brief: as §1
[22] = Ratio of drug level in kidney to plasma of human SW620 cell xenografted athymic nude CD1 mouse at 10 mg/kg, ip measured after 240 mins by HPLC analysis; assay type: ADME, organism-based; method in brief: as §3
[23] = Growth inhibition of human LoVo cells at 1 umol/L measured after 5 days by crystal violet staining based assay relative to control; assay type: toxicity, cell-based; details: dose 1 µmol/L, time 5 day, read-out: GI; method in brief: as §4
[24] = Cmax in BALB/c mouse at 5 mg/kg, iv by HPLC analysis; assay type: ADME, organism-based; details: in vivo; method in brief: as §1

T1 sequence (P78527 whole entry): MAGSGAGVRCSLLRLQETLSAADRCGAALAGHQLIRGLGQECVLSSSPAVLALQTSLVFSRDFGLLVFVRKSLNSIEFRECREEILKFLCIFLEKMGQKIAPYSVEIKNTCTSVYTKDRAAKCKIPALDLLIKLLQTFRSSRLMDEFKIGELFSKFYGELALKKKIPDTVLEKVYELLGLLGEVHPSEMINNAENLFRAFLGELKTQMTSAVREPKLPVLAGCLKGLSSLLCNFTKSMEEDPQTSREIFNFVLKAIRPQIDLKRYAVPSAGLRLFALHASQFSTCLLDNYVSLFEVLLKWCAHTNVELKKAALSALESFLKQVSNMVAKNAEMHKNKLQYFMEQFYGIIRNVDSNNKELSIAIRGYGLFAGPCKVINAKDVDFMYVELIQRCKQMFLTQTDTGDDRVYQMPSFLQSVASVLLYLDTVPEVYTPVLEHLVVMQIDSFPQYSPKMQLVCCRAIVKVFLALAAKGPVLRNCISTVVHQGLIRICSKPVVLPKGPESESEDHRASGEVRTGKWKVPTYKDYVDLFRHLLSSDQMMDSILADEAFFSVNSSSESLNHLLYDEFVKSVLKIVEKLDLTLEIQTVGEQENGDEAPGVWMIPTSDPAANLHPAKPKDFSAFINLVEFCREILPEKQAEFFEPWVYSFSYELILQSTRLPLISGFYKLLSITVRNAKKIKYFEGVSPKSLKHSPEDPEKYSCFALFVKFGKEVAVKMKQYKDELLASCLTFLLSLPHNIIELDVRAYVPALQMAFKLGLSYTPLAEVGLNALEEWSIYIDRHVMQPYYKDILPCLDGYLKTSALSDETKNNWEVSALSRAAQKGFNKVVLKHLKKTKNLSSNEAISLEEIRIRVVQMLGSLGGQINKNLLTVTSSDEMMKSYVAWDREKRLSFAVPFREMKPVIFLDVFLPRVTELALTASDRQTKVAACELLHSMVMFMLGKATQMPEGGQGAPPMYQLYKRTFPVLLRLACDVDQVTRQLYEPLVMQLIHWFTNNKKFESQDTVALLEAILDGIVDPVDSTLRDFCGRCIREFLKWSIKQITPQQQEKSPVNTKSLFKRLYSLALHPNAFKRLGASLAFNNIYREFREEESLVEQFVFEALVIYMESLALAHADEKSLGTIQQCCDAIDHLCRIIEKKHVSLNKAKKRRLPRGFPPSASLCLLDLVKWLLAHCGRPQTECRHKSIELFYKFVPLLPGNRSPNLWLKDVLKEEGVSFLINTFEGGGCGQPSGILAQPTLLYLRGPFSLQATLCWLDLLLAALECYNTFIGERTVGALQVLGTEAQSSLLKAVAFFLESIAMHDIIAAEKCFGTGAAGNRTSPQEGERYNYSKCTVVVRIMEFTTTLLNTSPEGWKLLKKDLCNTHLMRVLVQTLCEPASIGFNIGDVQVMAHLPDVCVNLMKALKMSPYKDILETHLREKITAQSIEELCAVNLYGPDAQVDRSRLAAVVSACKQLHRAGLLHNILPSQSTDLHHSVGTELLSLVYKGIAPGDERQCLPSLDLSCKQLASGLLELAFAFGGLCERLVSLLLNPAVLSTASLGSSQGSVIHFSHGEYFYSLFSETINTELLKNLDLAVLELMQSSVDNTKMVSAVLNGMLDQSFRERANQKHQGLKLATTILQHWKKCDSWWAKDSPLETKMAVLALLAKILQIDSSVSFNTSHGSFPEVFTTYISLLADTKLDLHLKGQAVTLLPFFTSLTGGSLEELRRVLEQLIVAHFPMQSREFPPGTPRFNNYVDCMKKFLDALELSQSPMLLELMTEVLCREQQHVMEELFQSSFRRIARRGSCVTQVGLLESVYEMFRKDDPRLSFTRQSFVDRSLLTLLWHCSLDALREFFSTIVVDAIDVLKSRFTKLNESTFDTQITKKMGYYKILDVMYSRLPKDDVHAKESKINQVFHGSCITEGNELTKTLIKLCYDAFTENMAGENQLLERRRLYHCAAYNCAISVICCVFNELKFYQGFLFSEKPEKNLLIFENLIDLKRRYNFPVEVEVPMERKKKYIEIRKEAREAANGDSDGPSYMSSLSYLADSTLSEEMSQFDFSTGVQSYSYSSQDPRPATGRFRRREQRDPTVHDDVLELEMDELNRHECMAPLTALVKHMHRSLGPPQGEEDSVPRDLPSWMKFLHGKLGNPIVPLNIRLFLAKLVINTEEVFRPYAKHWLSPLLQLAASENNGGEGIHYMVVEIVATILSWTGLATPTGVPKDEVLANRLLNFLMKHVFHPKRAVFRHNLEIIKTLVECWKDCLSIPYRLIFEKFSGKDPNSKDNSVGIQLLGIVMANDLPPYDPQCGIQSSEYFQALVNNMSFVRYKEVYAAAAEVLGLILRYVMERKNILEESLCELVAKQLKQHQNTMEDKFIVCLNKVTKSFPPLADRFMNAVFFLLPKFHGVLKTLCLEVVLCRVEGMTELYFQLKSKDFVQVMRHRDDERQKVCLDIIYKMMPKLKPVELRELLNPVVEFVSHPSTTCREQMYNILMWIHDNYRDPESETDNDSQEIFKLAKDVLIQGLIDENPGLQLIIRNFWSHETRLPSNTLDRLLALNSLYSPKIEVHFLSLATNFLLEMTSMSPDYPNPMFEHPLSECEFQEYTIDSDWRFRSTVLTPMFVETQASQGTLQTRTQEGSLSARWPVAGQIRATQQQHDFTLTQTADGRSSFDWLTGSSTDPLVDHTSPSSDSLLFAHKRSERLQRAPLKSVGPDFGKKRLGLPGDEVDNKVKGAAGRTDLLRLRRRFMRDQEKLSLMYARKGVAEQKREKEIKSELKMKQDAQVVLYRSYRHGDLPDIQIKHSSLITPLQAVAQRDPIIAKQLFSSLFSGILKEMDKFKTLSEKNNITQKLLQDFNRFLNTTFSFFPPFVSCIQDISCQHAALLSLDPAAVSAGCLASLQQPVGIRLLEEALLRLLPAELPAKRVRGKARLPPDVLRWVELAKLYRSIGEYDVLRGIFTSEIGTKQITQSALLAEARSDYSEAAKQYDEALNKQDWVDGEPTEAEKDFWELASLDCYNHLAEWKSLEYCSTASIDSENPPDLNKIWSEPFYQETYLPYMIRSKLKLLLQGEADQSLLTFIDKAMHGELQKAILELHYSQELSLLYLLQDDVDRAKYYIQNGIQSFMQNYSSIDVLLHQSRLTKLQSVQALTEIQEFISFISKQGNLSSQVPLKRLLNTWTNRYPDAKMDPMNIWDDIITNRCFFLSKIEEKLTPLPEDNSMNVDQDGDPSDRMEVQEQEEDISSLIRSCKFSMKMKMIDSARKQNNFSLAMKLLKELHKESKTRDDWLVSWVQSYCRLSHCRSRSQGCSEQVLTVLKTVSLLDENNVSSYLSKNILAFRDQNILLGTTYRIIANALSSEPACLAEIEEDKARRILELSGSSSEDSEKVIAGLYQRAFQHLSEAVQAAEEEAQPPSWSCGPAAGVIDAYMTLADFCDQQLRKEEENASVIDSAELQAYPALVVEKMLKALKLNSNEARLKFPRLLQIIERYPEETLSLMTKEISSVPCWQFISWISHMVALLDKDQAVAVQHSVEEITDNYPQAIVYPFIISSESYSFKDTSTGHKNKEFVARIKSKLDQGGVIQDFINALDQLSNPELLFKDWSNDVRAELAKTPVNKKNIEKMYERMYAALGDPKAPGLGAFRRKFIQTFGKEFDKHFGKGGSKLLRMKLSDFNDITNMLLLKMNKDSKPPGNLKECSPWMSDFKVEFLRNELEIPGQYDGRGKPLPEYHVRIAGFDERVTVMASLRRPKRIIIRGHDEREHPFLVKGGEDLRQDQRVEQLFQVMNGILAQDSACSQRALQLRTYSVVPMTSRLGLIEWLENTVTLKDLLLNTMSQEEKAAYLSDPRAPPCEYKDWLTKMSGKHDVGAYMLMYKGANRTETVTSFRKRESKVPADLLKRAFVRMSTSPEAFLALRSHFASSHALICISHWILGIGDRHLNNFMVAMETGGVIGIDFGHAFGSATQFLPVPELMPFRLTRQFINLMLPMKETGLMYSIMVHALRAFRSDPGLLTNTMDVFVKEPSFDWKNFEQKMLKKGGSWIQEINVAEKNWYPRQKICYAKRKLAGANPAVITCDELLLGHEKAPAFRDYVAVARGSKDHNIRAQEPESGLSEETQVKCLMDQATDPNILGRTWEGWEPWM

O=c1cc(N2CCOCC2)oc2c(-c3cccc4c3sc3ccccc34)cccc12
bioavailability [1]: 100% | fold change (FC) [2]: 1.6 | CL/F [3]: 140 mL/min/kg | Kp at 1.5 h [4]: 3 | Activity (LoVo): 54% | Kp at 0.5 h [5]: 1.4 | concentration at 4 h [6]: 500 nM | IC50 [7]: 14 nM | Kp at 1.5 h [8]: 1.5 | Activity [9]: 12% | half-life [10]: 46 min | LD90 [11]: 1.1 Gy | AUC(0-inf) [12]: 1200 ng·h/mL | AUC(0-inf) [13]: 2530 ng·h/mL | Kp at 1 h [14]: 3.2 | Kp at 1 h [15]: 5.4 | fold change (FC) [16]: 2.3 | inhibition at 120 h, 1 µM [17]: 8% | viability at 16 h, 0.5 µM [18]: 94% | Kp at 4 h [19]: 6.2 | F [20]: 100% | AUC(0-t) [21]: 2500 ng·h/mL | Kp at 4 h [22]: 1 | inhibition at 120 h, 1 µM [23]: 78% | Cmax [24]: 1600 ng/mL
